# In PMC7986984 (Brain, behavior, and immunity, 2020):
# Read-outs that look alike come from different tables or passages of the source. Marks after values point to notes of the source that are not given here.
# Experiments:
# [1] = format: in vivo, mice; conditions: for AUC: over 24 h; for Cmax: n = 6 +/- SEM
# [2] = format: in vivo, mice; conditions: for AUC: over 24 h; for Cmax: mice, bolus by oral gavage, 0.25-24 h, n = 6 +/- SEM
# [3] = test system: Caco-2 / THP-1 coculture; assay: Transepithelial electrical resistance; format: cell-based, human; conditions: LPS +, TMF + (AHR antagonist); metabolites 250 ng/mL
# Summary of the method: (§1)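 Caco-2 grown 18 days on 8 μm transwells to TEER 500 ohm×cm2, set over THP-1 differentiated with PMA (15 nM, 48 h). Pretreatment 24 h with fermented supernatant (50 μL/1 mL) or metabolites (250 ng/mL), with or without AHR antagonist TMF. Challenge with LPS 1 μg/ml, IFN-γ and ATP in both compartments. Read-outs: TEER before and after; kynurenine by chemical assay, % control; IL-1β by ELISA, fold over untreated. n = 4 wells; t-test.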
# [4] = test system: Kynurenine; assay: Kynurenine production; format: cell-based, human; conditions: LPS +, metabolites 250 ng/mL
# Summary of the method: as §1
# [5] = test system: IL-1β; assay: IL-1β production; format: cell-based, human; conditions: LPS +, ELISA, metabolites 250 ng/mL
# Summary of the method: as §1
# [6] = male, mouse, brain, po, AUC, Chronic BDPP
# [7] = male, mouse, brain, po, AUC, Chronic Synbiotic
# [8] = male, mouse, brain, po, Cmax, Chronic BDPP
# [9] = male, mouse, brain, po, Cmax, Chronic Synbiotic
# [10] = male, mouse, brain, po, Tmax, Chronic BDPP
# [11] = male, mouse, brain, po, Tmax, Chronic Synbiotic
# [12] = male, mouse, plasma, po, AUC, Chronic BDPP
# [13] = male, mouse, plasma, po, AUC, Chronic Synbiotic
# [14] = male, mouse, plasma, po, Tmax, Chronic BDPP
# [15] = male, mouse, plasma, po, Tmax, Chronic Synbiotic
# [16] = TMF −, fold change from untreated controls
SMILES,"AUC [1, 6]","AUC [1, 7]","Cmax [1, 8]","Cmax [1, 9]","Tmax [1, 10]","Tmax [1, 11]","AUC [2, 12]","AUC [2, 13]","Tmax [2, 14]","Tmax [2, 15]",also measured
"O=C(O)c1ccc(O)c(O)c1 [3,4-diHBA, 3,4-Dihydroxybenzoic acid]",0.0881 µg·h/mL,0.291 µg·h/mL,15.2 ± 3.1 ng/mL,14.4 ± 3.8 ng/mL,18 min,30 min,0.138 µg·h/mL,0.0334 µg·h/mL,18 min,18 min,–
"O=C(O)Cc1ccc(O)c(O)c1 [3,4-diHPAA, 3,4-Dihydroxyphenylacetic acid]",2.2 µg·h/mL,2.12 µg·h/mL,100 ± 7 ng/mL,126 ± 24 ng/mL,60 min,120 min,0.74 µg·h/mL,0.344 µg·h/mL,30 min,30 min,–
"O=C(O)c1cccc(O)c1 [3-HBA, 3-Hydroxybenzoic acid]",0.0673 µg·h/mL,0.146 µg·h/mL,5.4 ± 0.4 ng/mL,8.9 ± 1.8 ng/mL,30 min,240 min,0.366 µg·h/mL,0.214 µg·h/mL,60 min,60 min,–
"O=C(O)Cc1cccc(O)c1 [3-HPAA, 3-Hydroxyphenylacetic acid]",0.029 µg·h/mL,0.0412 µg·h/mL,2.7 ± 0.3 ng/mL,3.2 ± 0.5 ng/mL,30 min,30 min,0.606 µg·h/mL,1.08 µg·h/mL,60 min,18 min,–
"O=C(O)CCc1cccc(O)c1 [3-HPPA, 3-(3-Hydroxyphenyl)propionic acid]",–,–,–,–,–,–,0.0047 µg·h/mL,0.06 µg·h/mL,60 min,120 min,–
"COc1cc(-c2oc3cc(O)cc(O)c3c(=O)c2O)ccc1O [3′-MeQUER, Isorhamnetin]",0.0269 µg·h/mL,0.103 µg·h/mL,12.2 ± 6.9 ng/mL,28.4 ± 6.3 ng/mL,18 min,60 min,0.0156 µg·h/mL,0.0724 µg·h/mL,15 min,30 min,"TEER (% Control) [3]: 73.4 ± 1.2 % Control; Kynurenine (% Change) ([4]; TMF +): 129.9 ± 13.8 % Change; Kynurenine (% Change) ([4]; TMF −): 102.3 ± 9.6τ % Change; IL-1β(Fold Change) ([5]; TMF +): 9.4 ± 0.3τ ^* Fold Change; IL-1β(Fold Change) [5, 16]: 6.5 ± 0.4τ Fold Change"
"O=C(O)c1ccc(O)cc1 [4-HBA, 4-Hydroxybenzoic acid]",1.7 µg·h/mL,6.68 µg·h/mL,108 ± 19.3 ng/mL,448 ± 15 ng/mL,0 min,480 min,0.866 µg·h/mL,1.28 µg·h/mL,–,1440 min,–
"O=C(O)C=Cc1ccc(O)cc1 [4-HCA, 4-Hydroxycinnamic acid]",–,–,–,–,–,–,0.455 µg·h/mL,1.67 µg·h/mL,18 min,18 min,–
"O=C(O)CNC(=O)c1ccc(O)cc1 [4-HHA, 4-Hydroxyhippuric acid]",–,–,–,–,–,–,0.0017 µg·h/mL,0.0059 µg·h/mL,18 min,120 min,–
"COc1c(O)cc(C(=O)O)cc1O [4-MeGA, 4-O-Methylgallic acid]",0.0033 µg·h/mL,0.0068 µg·h/mL,2.2 ± 0.4 ng/mL,5 ± 1 ng/mL,30 min,18 min,0.336 µg·h/mL,0.163 µg·h/mL,30 min,30 min,–
"COc1cc(O)c2c(=O)c(O)c(-c3ccc(O)c(O)c3)oc2c1 [7′-MeQUER, Rhamnetin]",–,0.00114 µg·h/mL,–,0.1 ± 0.09 ng/mL,–,30 min,–,0.0004 µg·h/mL,–,30 min,"TEER (% Control) [3]: 74.5 ± 2.0 % Control; Kynurenine (% Change) ([4]; TMF +): 132.0 ± 13.3 % Change; Kynurenine (% Change) ([4]; TMF −): 119.5 ± 4.3 % Change; IL-1β(Fold Change) ([5]; TMF +): 8.1 ± 0.4τ Fold Change; IL-1β(Fold Change) [5, 16]: 7.9 ± 0.4τ Fold Change"
"Oc1cc(O)c2c(c1)OC(c1ccc(O)c(O)c1)C(O)C2 (stereo not drawn) [C, Catechin]",–,–,–,–,–,–,–,–,–,–,"Tmax ([2]; Plasma, Chronic BDPP): 30 min; Cmax ([2]; Plasma, Chronic BDPP): 55.5 ± 7.8 ng/mL; AUC ([2]; Plasma, Chronic BDPP): 80.6** ng/mL*h; Tmax ([2]; Plasma, Chronic Synbiotic): 60 min; Cmax ([2]; Plasma, Chronic Synbiotic): 0.0098 ± 0.0007 ng/mL; AUC ([2]; Plasma, Chronic Synbiotic): 0.0252 µg·h/mL"
"COc1cc(CCC(=O)O)ccc1O [DHFA, Dihyroferulic acid]",–,–,–,–,–,–,–,–,–,–,"Tmax ([2]; Plasma, Chronic BDPP): 18 min; Cmax ([2]; Plasma, Chronic BDPP): 2.5 ± 0.7 ng/mL; AUC ([2]; Plasma, Chronic BDPP): 0.0307 µg·h/mL; Tmax ([2]; Plasma, Chronic Synbiotic): 18 min; Cmax ([2]; Plasma, Chronic Synbiotic): 0.0077 ± 0.0011 ng/mL; AUC ([2]; Plasma, Chronic Synbiotic): 0.0302 µg·h/mL"
"Oc1ccc(CCc2cc(O)cc(O)c2)cc1 [DHRSV, Dihydroresveratrol]",–,–,–,–,–,–,1.05 µg·h/mL,7.8 µg·h/mL,60 min,480 min,–
"O=C1CCC(Cc2ccc(O)c(O)c2)O1 (stereo not drawn) [DHVL, 5-(3′,4′-Dihydroxyphenyl)-γ-valerolactone]",–,–,–,–,–,–,0.123 µg·h/mL,0.224 µg·h/mL,30 min,60 min,–
"Oc1cc(O)c2c(c1)O[C@H](c1ccc(O)c(O)c1)[C@H](O)C2 [EC, Epicatechin]",–,–,–,–,–,–,0.189 µg·h/mL,0.413 µg·h/mL,18 min,18 min,–
"COc1cc(/C=C/C(=O)O)ccc1O [FA, Ferulic acid]",–,–,–,–,–,–,–,–,–,–,"Tmax ([1]; Brain, Chronic BDPP): 30 min; Cmax ([1]; Brain, Chronic BDPP): 1.5 ± 0.3 ng/mL; AUC ([1]; Brain, Chronic BDPP): 0.0188 µg·h/mL; Tmax ([1]; Brain, Chronic Synbiotic): 120 min; Cmax ([1]; Brain, Chronic Synbiotic): 0.0023 ± 0.0006 ng/mL; AUC ([1]; Brain, Chronic Synbiotic): 0.02 µg·h/mL; Tmax ([2]; Plasma, Chronic BDPP): 30 min; Cmax ([2]; Plasma, Chronic BDPP): 28.9 ± 9.7 ng/mL; AUC ([2]; Plasma, Chronic BDPP): 320.9** ng/mL*h; Tmax ([2]; Plasma, Chronic Synbiotic): 30 min; Cmax ([2]; Plasma, Chronic Synbiotic): 0.0226 ± 0.0062 ng/mL; AUC ([2]; Plasma, Chronic Synbiotic): 0.1388 µg·h/mL"
"O=C(O)c1cc(O)c(O)c(O)c1 [GA, Gallic acid]",7.56 µg·h/mL,4.76 µg·h/mL,1340 ± 611 ng/mL,336 ± 112 ng/mL,18 min,120 min,1.27 µg·h/mL,2.39 µg·h/mL,18 min,–,–
"O=C(O)CNC(=O)c1ccccc1 [HA, Hippuric acid]",0.518 µg·h/mL,1.81 µg·h/mL,22.4 ± 11.6 ng/mL,111 ± 7.2 ng/mL,60 min,480 min,0.889 µg·h/mL,1.32 µg·h/mL,60 min,240 min,–
"COc1cc(CC(=O)O)ccc1O [HVA, Homovanillic acid]",5.92 µg·h/mL,6.22 µg·h/mL,296 ± 10 ng/mL,301 ± 14 ng/mL,60 min,60 min,0.205 µg·h/mL,1.47 µg·h/mL,60 min,30 min,–
"O=c1c(O)c(-c2cc(O)c(O)c(O)c2)oc2cc(O)cc(O)c12 [MYR, Myricetin]",0.0978 µg·h/mL,0.578 µg·h/mL,86.5 ± 38 ng/mL,118 ± 18 ng/mL,18 min,60 min,0.0853 µg·h/mL,0.305 µg·h/mL,30 min,18 min,–
"O=C(O)Cc1ccccc1 [PA, Phenylacetic acid]",6970 µg·h/mL,14500 µg·h/mL,447000 ± 37200 ng/mL,760000 ± 140000 ng/mL,30 min,480 min,8630 µg·h/mL,8800 µg·h/mL,30 min,240 min,–
"Oc1cc(O)c2c(c1)O[C@H](c1ccc(O)c(O)c1)[C@H](O)[C@H]2c1c(O)cc(O)c2c1O[C@H](c1ccc(O)c(O)c1)[C@H](O)C2 [PAC-B2, Proanthocyanidin dimer B2]",–,–,–,–,–,–,–,–,–,–,"Tmax ([2]; Plasma, Chronic BDPP): 30 min; Cmax ([2]; Plasma, Chronic BDPP): 2.0 ± 0.7 ng/mL; AUC ([2]; Plasma, Chronic BDPP): 0.0015 µg·h/mL; Tmax ([2]; Plasma, Chronic Synbiotic): 30 min; Cmax ([2]; Plasma, Chronic Synbiotic): 0.0027 ± 0.0008 ng/mL; AUC ([2]; Plasma, Chronic Synbiotic): 3.5* ng/mL*h"
"O=c1c(O)c(-c2ccc(O)c(O)c2)oc2cc(O)cc(O)c12 [QUER, Quercetin]",0.142 µg·h/mL,0.544 µg·h/mL,89.5 ± 48.3 ng/mL,98.6 ± 24.7 ng/mL,18 min,120 min,0.0461 µg·h/mL,0.583 µg·h/mL,18 min,18 min,–
"Oc1ccc(/C=C/c2cc(O)cc(O)c2)cc1 [RSV, t-Resveratrol (−)]",–,–,–,–,–,–,–,–,–,–,"Tmax ([1]; Brain, Chronic BDPP): 18 min; Cmax ([1]; Brain, Chronic BDPP): 9.5 ± 2.5 ng/mL; AUC ([1]; Brain, Chronic BDPP): 122.3** ng/mL*h; Tmax ([1]; Brain, Chronic Synbiotic): 120 min; Cmax ([1]; Brain, Chronic Synbiotic): 0.0038 ± 0.0002 ng/mL; AUC ([1]; Brain, Chronic Synbiotic): 0.0331 µg·h/mL; Tmax ([2]; Plasma, Chronic BDPP): 30 min; Cmax ([2]; Plasma, Chronic BDPP): 11628.0 ± 1788.0 ng/mL; AUC ([2]; Plasma, Chronic BDPP): 51313.0* ng/mL*h; Tmax ([2]; Plasma, Chronic Synbiotic): 30 min; Cmax ([2]; Plasma, Chronic Synbiotic): 15.785 ± 4.246 ng/mL; AUC ([2]; Plasma, Chronic Synbiotic): 33.1507 µg·h/mL"
"COc1cc(C(=O)O)ccc1O [VA, Vanillic acid]",0.169 µg·h/mL,0.205 µg·h/mL,9.7 ± 1 ng/mL,13.9 ± 1.8 ng/mL,18 min,60 min,0.299 µg·h/mL,0.118 µg·h/mL,30 min,18 min,–
